Results on 13 compounds are retold here after ChEMBL document CHEMBL1139904, “2-hydroxy-N-arylbenzenesulfonamides as ATP-citrate lyase inhibitors” (Bioorg Med Chem Lett, 2007).

One data set deals with T1, ATP-citrate synthase (Homo sapiens, UniProt P53396).
T1 sequence (P53396 whole entry): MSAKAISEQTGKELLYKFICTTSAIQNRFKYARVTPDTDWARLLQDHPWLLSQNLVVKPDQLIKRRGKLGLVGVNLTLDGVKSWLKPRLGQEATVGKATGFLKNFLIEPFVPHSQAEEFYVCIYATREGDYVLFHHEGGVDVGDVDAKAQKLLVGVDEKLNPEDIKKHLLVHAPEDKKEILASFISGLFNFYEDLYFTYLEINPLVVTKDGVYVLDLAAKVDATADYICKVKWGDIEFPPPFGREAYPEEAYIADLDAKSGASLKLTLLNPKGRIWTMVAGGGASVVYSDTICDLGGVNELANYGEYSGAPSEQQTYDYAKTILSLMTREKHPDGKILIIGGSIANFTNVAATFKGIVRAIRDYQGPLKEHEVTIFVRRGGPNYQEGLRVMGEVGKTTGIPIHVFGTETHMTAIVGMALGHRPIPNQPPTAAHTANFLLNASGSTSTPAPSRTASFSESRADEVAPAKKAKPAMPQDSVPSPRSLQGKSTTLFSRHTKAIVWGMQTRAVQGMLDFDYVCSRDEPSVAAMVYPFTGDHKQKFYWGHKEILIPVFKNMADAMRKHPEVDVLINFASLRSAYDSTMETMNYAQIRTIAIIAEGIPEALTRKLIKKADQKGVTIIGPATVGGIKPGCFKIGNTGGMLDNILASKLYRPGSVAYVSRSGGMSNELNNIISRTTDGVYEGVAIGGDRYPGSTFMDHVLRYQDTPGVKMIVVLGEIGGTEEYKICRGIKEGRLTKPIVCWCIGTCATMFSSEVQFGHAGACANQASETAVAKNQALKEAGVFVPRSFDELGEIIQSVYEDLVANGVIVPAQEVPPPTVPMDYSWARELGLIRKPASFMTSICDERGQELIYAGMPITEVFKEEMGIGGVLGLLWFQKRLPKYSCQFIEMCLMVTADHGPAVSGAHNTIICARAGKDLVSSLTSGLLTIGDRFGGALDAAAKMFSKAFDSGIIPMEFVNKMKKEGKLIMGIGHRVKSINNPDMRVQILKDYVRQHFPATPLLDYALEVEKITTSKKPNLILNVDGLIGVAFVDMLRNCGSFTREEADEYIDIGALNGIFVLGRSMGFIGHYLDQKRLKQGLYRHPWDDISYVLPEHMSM
The experiment in a line: Inhibition of human recombinant ATP-citrate lyase. In short, it runs like this: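 Recombinant human ACL enzyme assay; values are at least two separate measurements.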

For data set [1], the system named is Mus musculus. The experiment in a line: Reduction of triglycerides in high-fat diet C57BL/6 mouse at 10 mg/kg. Format: functional. Details: scale not given: the % may be the effect or the level left. In short, it runs like this: (§1)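 Eight-week-old C57BL/6 mice (~30 g), five per group. High-fat diet (30% coconut oil, 45% sucrose) admixed with compound to give 10 or 100 mg/kg/day, versus high-fat and normal-chow controls, for 34 days. Food intake and body weight tracked; plasma lipids and fasting glucose assessed weekly. Lipid/glucose changes expressed as % reduction versus high-fat controls at day 29.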

The test system of data set [2] is Mus musculus. Briefly: Increase in food consumption in high-fat diet C57BL/6 mouse at 10 mg/kg. Format: functional. In short, it runs like this: as §1
For data set [3], the system named is Mus musculus. The experiment in a line: Reduction of cholesterol level in high-fat diet C57BL/6 mouse at 10 mg/kg. Details: scale not given: the % may be the effect or the level left. The format is functional. The method in brief: as §1
The next data set deals with Acetyl-CoA carboxylase 1 (Homo sapiens, UniProt Q13085). Briefly: Inhibition of human ACC1.
For data set [4], the system named is Mus musculus. The experiment in a line: Reduction of cholesterol level in high-fat diet C57BL/6 mouse at 100 mg/kg. The format is functional. Details: scale not given: the % may be the effect or the level left. The method in brief:
as §1

Data set [5] relates to Mus musculus. Briefly: Reduction of fasting plasma glucose level in C57BL/6 mouse at 100 mg/kg. Format: functional. Further details: scale not given: the % may be the effect or the level left. The method in brief:
as §1

Data set [6] has as its system HepG2. Briefly: Cytotoxicity against HepG2 cells upto 50 uM by Alamar blue assay. The conditions noted are these: Homo sapiens.
A short description of data set [7]: Tmax in mouse at 10 mg/kg, po. The conditions noted are these: in vivo.
Data set [8] deals with Mus musculus. Briefly: Increase in food consumption in normal fat diet C57BL/6 mouse at 10 mg/kg. Format: functional.
For data set [9], the system named is Mus musculus. The experiment in a line: Reduction of triglycerides in high-fat diet C57BL/6 mouse at 100 mg/kg. The format is functional. Further details: scale not given: the % may be the effect or the level left. In short, it runs like this:
as §1

Data set [10] has as its system Mus musculus. The experiment in a line: Reduction of fat in high-fat diet C57BL/6 mouse at 10 mg/kg after 34 days. Further details: scale not given: the % may be the effect or the level left.
The test system of data set [11] is Mus musculus. The experiment in a line: Reduction of fasting plasma glucose level in C57BL/6 mouse at 10 mg/kg. The format is functional. Further details: scale not given: the % may be the effect or the level left. The method in brief:
as §1

The test system of data set [12] is Mus musculus. Briefly: Reduction of body weight gain in high-fat diet C57BL/6 mouse at 100 mg/kg after 29 days. The format is functional. Details: scale not given: the % may be the effect or the level left. The method in brief:
as §1

In data set [13] the test system is Mus musculus. Briefly: Reduction of body weight gain in high-fat diet C57BL/6 mouse at 10 mg/kg after 29 days. The format is functional. Further details: scale not given: the % may be the effect or the level left. The method in brief: as §1
A short description of data set [14]: Half life in mouse at 10 mg/kg, iv and po. The following applies: in vivo. Further details: dose 10 mg/kg, route oral. Format: ADME, organism-based. The method in brief:
(§2)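 Mice dosed at 10 mg/kg both iv and po; vehicle 10% ethanol, 45% water, 45% PEG-400. Standard PK parameters derived: oral bioavailability, half-life, Cmax (po), Tmax (po), total body clearance.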

The subject of data set [15] is HepG2. Briefly: Inhibition of total lipid synthesis HepG2 cells assessed as incorporation of [14C]total lipids after 6 hrs. The following applies: Homo sapiens, HepG2, 6 h. Format: functional, cell-based. The method in brief: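 HepG2 cells incubated 6 h after compound addition, with [14C]-alanine present for the final 4 h; label incorporation into total lipid measured.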

The subject of data set [16] is Mus musculus. The experiment in a line: Reduction of fat in high-fat diet C57BL/6 mouse at 100 mg/kg after 34 days. Details: scale not given: the % may be the effect or the level left.
The nature of data set [17]: Oral bioavailability in mouse at 10 mg/kg. Format: ADME, organism-based. The following applies: in vivo. In short, it runs like this:
as §2

Data set [18] can be described thus: Cmax in mouse at 10 mg/kg, po. Format: ADME, organism-based. The following applies: in vivo. Further details: dose 10 mg/kg, route oral. The method in brief:
as §2

The target of another data set is Acetyl-CoA carboxylase 2 (Homo sapiens, UniProt O00763). The experiment in a line: Inhibition of human ACC2.
Chain of Acetyl-CoA carboxylase 2 (O00763 whole entry): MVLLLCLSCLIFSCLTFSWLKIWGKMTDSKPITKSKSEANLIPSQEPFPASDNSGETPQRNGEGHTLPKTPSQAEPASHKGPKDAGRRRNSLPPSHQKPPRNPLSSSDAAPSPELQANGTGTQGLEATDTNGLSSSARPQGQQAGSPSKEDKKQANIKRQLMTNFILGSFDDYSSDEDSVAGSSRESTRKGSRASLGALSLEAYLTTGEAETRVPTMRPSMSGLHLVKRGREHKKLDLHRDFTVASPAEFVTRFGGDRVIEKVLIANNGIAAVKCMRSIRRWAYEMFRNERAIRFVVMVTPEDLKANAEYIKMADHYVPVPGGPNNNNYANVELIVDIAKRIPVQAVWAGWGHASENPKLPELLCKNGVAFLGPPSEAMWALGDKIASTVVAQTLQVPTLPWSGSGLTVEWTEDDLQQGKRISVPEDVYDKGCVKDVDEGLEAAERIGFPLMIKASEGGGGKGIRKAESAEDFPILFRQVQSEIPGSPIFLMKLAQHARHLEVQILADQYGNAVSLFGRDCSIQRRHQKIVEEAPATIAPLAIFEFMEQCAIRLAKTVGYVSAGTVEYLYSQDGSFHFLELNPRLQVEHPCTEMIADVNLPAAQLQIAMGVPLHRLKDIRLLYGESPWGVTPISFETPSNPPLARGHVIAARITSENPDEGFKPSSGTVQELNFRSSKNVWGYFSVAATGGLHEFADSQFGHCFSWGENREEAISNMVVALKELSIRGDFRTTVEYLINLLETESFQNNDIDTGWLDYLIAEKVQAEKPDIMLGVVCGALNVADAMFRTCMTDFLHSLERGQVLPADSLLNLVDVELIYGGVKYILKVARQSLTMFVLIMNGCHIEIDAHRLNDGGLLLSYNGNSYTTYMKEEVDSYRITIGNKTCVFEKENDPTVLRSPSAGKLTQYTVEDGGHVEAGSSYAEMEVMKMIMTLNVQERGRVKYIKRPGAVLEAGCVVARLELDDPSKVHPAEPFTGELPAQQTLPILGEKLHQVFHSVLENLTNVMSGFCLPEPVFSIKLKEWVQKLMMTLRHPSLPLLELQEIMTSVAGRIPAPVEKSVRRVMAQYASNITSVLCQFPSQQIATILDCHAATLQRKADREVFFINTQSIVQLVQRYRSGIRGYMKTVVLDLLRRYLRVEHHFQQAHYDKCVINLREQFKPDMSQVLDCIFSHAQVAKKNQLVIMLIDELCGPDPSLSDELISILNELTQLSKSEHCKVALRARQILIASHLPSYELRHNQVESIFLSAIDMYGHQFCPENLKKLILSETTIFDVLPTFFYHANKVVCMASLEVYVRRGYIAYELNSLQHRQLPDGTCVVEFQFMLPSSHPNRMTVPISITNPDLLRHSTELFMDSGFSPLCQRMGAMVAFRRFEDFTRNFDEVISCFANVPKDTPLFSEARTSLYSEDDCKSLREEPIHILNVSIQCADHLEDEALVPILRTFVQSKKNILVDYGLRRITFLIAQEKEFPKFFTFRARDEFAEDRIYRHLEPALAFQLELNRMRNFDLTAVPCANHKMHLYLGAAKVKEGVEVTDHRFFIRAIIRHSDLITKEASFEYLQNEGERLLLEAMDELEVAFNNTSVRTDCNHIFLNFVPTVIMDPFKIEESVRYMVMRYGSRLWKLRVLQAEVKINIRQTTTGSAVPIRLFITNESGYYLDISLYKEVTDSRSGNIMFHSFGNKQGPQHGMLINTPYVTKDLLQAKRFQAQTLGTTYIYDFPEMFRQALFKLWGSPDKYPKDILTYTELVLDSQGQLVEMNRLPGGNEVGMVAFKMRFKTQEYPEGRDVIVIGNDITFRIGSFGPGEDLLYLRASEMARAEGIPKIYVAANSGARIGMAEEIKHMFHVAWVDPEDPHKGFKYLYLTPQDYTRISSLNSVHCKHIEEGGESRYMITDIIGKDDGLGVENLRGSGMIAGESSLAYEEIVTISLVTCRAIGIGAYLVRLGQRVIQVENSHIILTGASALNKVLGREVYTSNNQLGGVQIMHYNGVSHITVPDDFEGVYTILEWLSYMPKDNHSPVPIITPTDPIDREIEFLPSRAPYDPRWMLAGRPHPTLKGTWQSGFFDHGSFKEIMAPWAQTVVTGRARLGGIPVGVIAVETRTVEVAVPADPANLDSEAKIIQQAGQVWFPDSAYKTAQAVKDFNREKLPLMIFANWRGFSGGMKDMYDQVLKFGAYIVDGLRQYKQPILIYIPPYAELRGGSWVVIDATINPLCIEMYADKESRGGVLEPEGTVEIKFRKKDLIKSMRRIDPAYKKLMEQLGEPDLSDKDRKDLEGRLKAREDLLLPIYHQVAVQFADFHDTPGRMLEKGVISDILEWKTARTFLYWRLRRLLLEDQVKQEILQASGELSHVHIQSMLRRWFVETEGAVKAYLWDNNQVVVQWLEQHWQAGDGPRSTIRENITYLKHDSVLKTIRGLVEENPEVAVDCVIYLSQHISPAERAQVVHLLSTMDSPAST

Usually IC50 stands for the midpoint of a concentration-inhibition curve. As a reminder, the Tmax is the time from dosing to the highest level. The term half-life denotes the time needed for the level to fall by half in the phase considered. What is called bioavailability is the share of a dose that reaches the circulation, judged against a reference dose that is usually intravenous. A word on the Cmax: it is the peak of the concentration-time curve.

Turning to `O=C(O)C[C@@](O)(C(=O)O)[C@H](O)C(=O)O`, the IC50 on ATP-citrate synthase came to 0.15 µM.

In the case of `O=S(=O)(Nc1cc(F)cc(F)c1)c1cc(Cl)cc(Cl)c1O`, the IC50 on ATP-citrate synthase is 7.6 µM.

Turning to `O=C(OC/C=C\c1ccccc1)c1ccccc1NS(=O)(=O)c1cc(Cl)cc(Cl)c1O`, the concentration for half-maximal inhibition (IC50) at ATP-citrate synthase was 0.34 µM.

Regarding `CCCCCCc1ccc(NS(=O)(=O)c2cc(Cl)cc(Cl)c2O)cc1`, on ATP-citrate synthase, the concentration for half-maximal inhibition (IC50) was determined as 6.9 µM.

As to `COc1ccc(-c2ccccc2)cc1NS(=O)(=O)c1cc(Cl)cc(Cl)c1O`, the Activity is -26% in the data set with Mus musculus [1]; 3.2 g/day with Mus musculus [2]; -9% in the data set on Mus musculus [3]; -19% in the data set with Mus musculus [4]; -32% in the data set with Mus musculus [5]; “Not toxic” with HepG2 [6]. The Activity with Mus musculus [8] is 4 g/day; with Mus musculus [9], -26%; in the data set with Mus musculus [10], 12.9%; in the data set on Mus musculus [11] it was -48%; in the data set on Mus musculus [12], 3%; in the data set with Mus musculus [13], 7.2%. Besides, in the data set on Mus musculus [16], the Activity is 7.3%. The IC50 against Acetyl-CoA carboxylase 1 came to 6 µM; on ATP-citrate synthase, 0.13 µM; in the data set with HepG2 [15], 8 µM; at Acetyl-CoA carboxylase 2, 12 µM. The Tmax in data set [7] amounted to 0.5 h. The same compound had a half-life in [14] of 2.1 h. The same compound yielded a bioavailability in data set [17] of 55%. Also, the maximum concentration (Cmax) in data set [18] worked out at 13 µM.

Consider `CC(=O)N(C)c1ccc(NS(=O)(=O)c2cc(Cl)cc(Cl)c2O)cc1`, for which, on ATP-citrate synthase, the concentration for half-maximal inhibition (IC50) worked out at 10.9 µM.

Take `O=C(O)C[C@@](O)(C[C@H](O)CCCCCCc1ccc(Cl)cc1Cl)C(=O)O`: at ATP-citrate synthase, the concentration for half-maximal inhibition (IC50) worked out at 2.1 µM.

Take `CC(C)(C)c1cc(NS(=O)(=O)c2cc(Cl)cc(Cl)c2O)cc(C(C)(C)C)c1`: the IC50 on ATP-citrate synthase amounted to 1.1 µM.

Turning to `O=S(=O)(Nc1c(-c2ccccc2)cc(-c2ccccc2)cc1-c1ccccc1)c1cc(Cl)cc(Cl)c1O`, the IC50 at ATP-citrate synthase was determined as 0.19 µM.

`O=S(=O)(Nc1cc(Cl)cc(Cl)c1)c1cc(Cl)cc(Cl)c1O`: the IC50 at ATP-citrate synthase turned out to be 2.3 µM.

Consider `O=S(=O)(Nc1cccc(Oc2ccccc2)c1)c1cc(Cl)cc(Cl)c1O`, for which, on ATP-citrate synthase, the IC50 came out at 8.1 µM.

For `CC1CCC(C(C)C)C(OC(=O)c2ccccc2NS(=O)(=O)c2cc(Cl)cc(Cl)c2O)C1` (stereo not drawn), the IC50 at ATP-citrate synthase worked out at 0.37 µM.

For `CC(C)(C)c1ccc(C(C)(C)C)c(NS(=O)(=O)c2cc(Cl)cc(Cl)c2O)c1`, the 50% inhibitory concentration (IC50) on ATP-citrate synthase turned out to be 5.6 µM.
